# Sampled rows, rich in hits. Any-hit rate of the full collection: about 6.3%.
# SF-1 act: activates the human nuclear receptor SF-1 | Q13285 | CHO-K1 Gal4-SF-1 LBD luciferase reporter; % increase over DMSO SF-1-specific signal | activation, % at 10 µM | hit rate 1.9% among 65,000;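 active = activation above the mean activation of all tested compounds plus 3 SD, cut at about 50% in these data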
#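 Material: Transient Gal4-SF-1 LBD reporter, CHO-K1 | Input: 4,000 cells/well | Dosing: One dose, 10 µM compound, 1% DMSO | Incubation: 20 h compound treatment, 37 °C | Detection: SteadyLite luciferase luminescence | Evaluation: Percent activation relative to DMSO median and mock-transfected background | Benchmarks: DMSO-treated SF-1-transfected cells as negative, DMSO-treated mock-transfected cells lacking SF-1 as background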
# M1 antagonist: M1 muscarinic receptor (rat) antagonism. P08482. CHO-M1 cells, Fluo-4 calcium, ACh EC80 antagonist mode; stronger effect = lower value. B-score at 10 µM. hit rate 3.4% among 64,000;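 active = calcium fluorescence response, raw or row-and-column corrected B-score, differing from the plate sample mean either way at a set confidence level, mostly lower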
# RORA act: activates the human nuclear receptor RORA; CHO-K1 Gal4-RORA LBD luciferase reporter, luminescence; percent increase over mock-subtracted basal signal; activation, % at 10 µM; hit rate 1.5% among 65,000; AID 560;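 active = activation above the mean of all tested compounds plus 3 SD, cut at about 49% in these data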;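 also: 0% = DMSO-treated RORA cells and 100% = added signal equal to DMSO minus mock-transfected cells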
# Target sequence (P35398 whole entry, looked up, the tested form may be a part): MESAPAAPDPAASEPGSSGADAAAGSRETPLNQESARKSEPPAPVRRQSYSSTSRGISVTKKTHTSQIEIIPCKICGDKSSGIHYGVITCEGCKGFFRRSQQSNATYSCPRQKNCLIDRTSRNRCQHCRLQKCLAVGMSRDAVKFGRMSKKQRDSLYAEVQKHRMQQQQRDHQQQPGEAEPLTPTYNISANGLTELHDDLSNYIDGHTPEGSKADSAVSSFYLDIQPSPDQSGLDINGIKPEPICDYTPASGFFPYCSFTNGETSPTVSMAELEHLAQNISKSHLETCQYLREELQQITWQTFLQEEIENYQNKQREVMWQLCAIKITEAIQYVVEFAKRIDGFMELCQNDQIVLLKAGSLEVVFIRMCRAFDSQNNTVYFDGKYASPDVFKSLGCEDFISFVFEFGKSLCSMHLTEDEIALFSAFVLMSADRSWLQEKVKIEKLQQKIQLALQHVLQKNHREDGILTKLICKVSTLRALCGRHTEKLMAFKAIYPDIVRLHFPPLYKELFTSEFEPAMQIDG
# M1 agonist: M1 muscarinic receptor agonism; CHO-M1 cells, Fluo-4 calcium fluorescence, agonist mode; stronger effect = higher value; B-score at 10 µM; hit rate 3% among 64,000; AID 626;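 active = fluorescence rise, raw or as B-score row- and column-corrected plate score, outside the 99.7% band of its plate's samples, either direction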
# MT1-MMP txn act: activates MT1-MMP transcription. HT1080 MT1-MMP promoter luciferase reporter, luminescence, overnight; stronger effect = higher value. activation factor at 10 µM. hit rate 0.16% among 86,000;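 active = activation factor of at least 2 for MT1-MMP transcription at 10 µM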
# M1 antag confirm: confirmation of rat M1 muscarinic receptor antagonists; shares compounds with M1 antagonist; CHO-M1 cells, Fluo-4 calcium, ACh EC80 antagonism; stronger effect = lower value; calcium response (max-min fluorescence) at 10 µM; hit rate 43% among 1,700; AID 677;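 active = calcium response below the same-plate mean of wells given acetylcholine alone at its 80%-effect dose, minus 3 SD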;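 also: raw fluorescence intensity difference in arbitrary instrument units and not normalized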
# mGluR4 antag: acts on human mGluR4 in M1 antagonist selectivity test. shares compounds with M1 antagonist. CHO-mGluR4 calcium flux, Fluo-4 fluorescence, glutamate EC80; stronger effect = lower value. fluorescence response (max-min) at 10 µM. hit rate 0.9% among 1,700. AID 678;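 active = fluorescence response below the plate's average for near-maximal glutamate wells, less 3 SD of those wells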;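 also: raw unnormalized fluorescence span taken in the window right after glutamate addition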
# * marks the source's active call; other numbers are inactive results; . = not tested or not shown.
SMILES,SF-1 act,M1 antagonist,RORA act,M1 agonist,MT1-MMP txn act,M1 antag confirm,mGluR4 antag
O=C(c1cc(-c2ccco2)on1)N1CCN(C(c2ccccc2)c2ccccc2)CC1,-17.9,-2.75*,-3.6,-1.48,1.2,458,170
Cc1ccc2nc(NC3=NCN(CCN4CCOCC4)CN3)nc(C)c2c1,-3.8,-2.61*,8.3,0.765,0.8,317*,233
COCCNS(=O)(=O)c1ccc(SC)cc1,-2.2,-3.19*,-1.5,-0.204,1.1,610,267
CC(=O)OC(C(=O)Nc1ccccc1C)C(OC(C)=O)C(OC(C)=O)C(OC(C)=O)C(=O)Nc1ccccc1C (configuration not stated),.,.,.,.,1.1,.,.
COC(=O)c1cn(NC(=O)c2cccnc2)c(=O)c2ccccc12,-1.3,0.041,-18.7,-2.18,.,.,.
Clc1ccc(CN2C3=NCCN3c3ccccc32)cc1Cl,-4.9,-3.22*,-1.1,-1.47,1.2,399*,247
O=C(c1ccc2c(c1)OCO2)N1CCCC1,.,.,.,.,1.1,.,.
CCCOc1ccc(-c2nc(C#N)c(N3CCN(CC)CC3)o2)cc1,-0.9,0.579,3.5,0.974,1.1,.,.
O=C(NC1CCN(Cc2ccccc2)CC1)C1CCCN(c2nnc(-n3cccc3)s2)C1 (configuration not stated),12.9,-3.34*,-13.1,-0.648,1.1,260*,194
CC1=C(C(=O)OCc2ccccc2)C(c2ccccc2OS(=O)(=O)c2ccc(C)cc2)NC(=O)N1CCCC(=O)O (configuration not stated),.,.,.,.,1.1,.,.
Cc1ccc(C2C(C(=O)c3cc4ccccc4o3)=C(O)C(=O)N2CCN2CCOCC2)o1 (configuration not stated),20.7,-6.75*,40.2,-0.543,1.2,665,241
COC(=O)[C@@]1(Cc2ccccc2)C=C[C@@H](C)N1C,.,.,.,.,1,.,.
COc1ccc(-c2nc(C#N)c(NCc3ccc(C)cc3)o2)cc1OC,4.0,0.12,-0.6,-0.907,1.3,.,.
C1=C(CCNC2=NCCCCC2)CCCC1,4.1,-0.0915,-5.8,-0.615,1.2,.,.
Cn1c(CCN2CCCCC2)nc2cc(NS(=O)(=O)c3ccc(F)cc3)ccc21,-17.5,-1.82*,26.9,-0.522,1.1,474*,207
O=S1(=O)N=C(N2CCc3ccccc3C2)c2ccccc21,16.4,-2.15*,-35.3,0.521,1,600*,191
CC(C)n1c(-c2ccco2)csc1=Nc1cccnc1,3.8,-3.28*,-27.6,-0.225,1,471*,194
COc1ccc(C(=O)Nc2ccc3oc(-c4cccc(F)c4)nc3c2)cc1OC,11.8,-0.0878,2.3,0.0573,1,.,.
Cc1csc(NC(=O)CSc2nnc(-c3ccncc3)n2C)n1,-6.0,-0.415,-4.0,-0.386,1.1,.,.
CCN1CCN(C(=O)c2ccc3c(c2)N(Cc2ccc(F)cc2)C(=O)c2ccccc2S3=O)CC1 (configuration not stated),-1.2,-0.0503,6.6,-1.02,1.1,.,.
Cc1ccc(-c2nnn(CC(=O)N(CC(=O)NC3CCCCC3)c3cnc4ccccc4c3)n2)o1,5.2,0.587,-2.7,0.149,0.9,.,.
CCOC(=O)N1CCN(C(=O)C2CCCN(Cc3nc(-c4ccc(Cl)cc4)oc3C)C2)CC1 (configuration not stated),15.8,-3.78*,-3.2,0.482,1.1,343*,233
O=C(COn1nnc2ccccc21)NCC1CCCCC1,3.0,-3*,-0.1,0.074,1.6,614,245
Cn1c(-c2ccc3c(c2)OCO3)cnc1NCc1ccccc1,67.8*,-5.3*,9.6,0.0775,1.4,295*,182
CCN(CC)c1ccc2cc(-c3nnc(-c4ccc(Br)cc4)o3)c(=O)oc2c1,.,.,.,.,1.3,.,.
SMILES,SF-1 act,M1 antagonist,RORA act,M1 agonist,MT1-MMP txn act,M1 antag confirm,mGluR4 antag
Cc1ccc(NC(=O)CS(=O)CC(=O)NC2CCN(Cc3ccccc3)CC2)c(C)c1 (configuration not stated),-6.4,-7.75*,11.8,0.206,1.2,645,241
COC(=O)c1[nH]c2ccccc2c1NC(=O)CN1CCCCCC1,-5.2,-0.547,-2.0,-0.615,1.1,.,.
CCCN1C2CCCC1CC(NC(=O)c1ccccc1OCC)C2 (configuration not stated),-1.3,-3.85*,4.7,1.03,1,461*,237
CCOC(=O)c1[nH]c2ccc(OC)cc2c1NC(=O)CCN1CCCC(C)C1 (configuration not stated),-9.6,-3.59*,-11.7,0.154,1,370*,242
O=C(NC1CCCCC1)C1CCN(C(=O)NCc2ccccc2)CC1,-2.3,-1.39*,29.6,-0.213,1.1,671,215
Cc1ccc2[nH]c(=O)c(CN(Cc3nnnn3Cc3ccccc3)C3CCCC3)cc2c1,-14.7,-0.113,-14.1,0.352,1,.,.
CCC(=O)Nc1nc2n(n1)C(c1ccc(OC)cc1)C=C(c1ccccc1)N2 (configuration not stated),.,.,.,.,1.2,.,.
O=C(CSc1nnc(-c2ccc(O)cc2)o1)N1CCOCC1,29.1,-0.0916,45.2,-0.104,1.3,.,.
Cc1cc(C)nc(NC2=NCCN2C(=O)Nc2ccc(Cl)c(Cl)c2)n1,-2.4,-4.09*,5.9,-0.728,.,475,217
Cc1cc(N2CCN(C/C=C/c3ccccc3)CC2)n2ncnc2n1,-6.8,-1.57*,-17.2,-0.321,1,525,231
C[C@@H]1C=C[C@](Cc2ccccc2)(C(=O)NCCCNc2ncc(C(F)(F)F)cc2Cl)N1C(=O)c1ccccc1,.,.,.,.,1.4,.,.
Cc1ccc(S(=O)(=O)c2nc(N3CCOCC3)sc2Cl)cc1,11.4,-0.223,1.0,-0.105,1.1,.,.
Nc1nnc(SCC(=O)NC23CC4CC(CC(C4)C2)C3)s1,.,.,.,.,1,.,.
COc1ccc2[nH]c3c(c2c1)CN(C)CC3,0.1,-1.94*,25.3,0.756,1.2,448,193
CC(C)C[C@H](NC(=O)OC(C)(C)C)c1nnc(SCC(=O)Nc2ccc(Br)cc2)o1,5.3,-3.1*,23.7,0.0194,1.2,555,182
O=C1Nc2ncccc2OC1CCO (configuration not stated),.,.,.,.,1.1,.,.
COC(=O)c1c(NC(=O)c2c(C)noc2C)sc2c1CCCCCC2,4.5,-0.272,-19.0,-0.428,1.2,.,.
CCOc1ccc2oc(=O)cc(C)c2c1,.,.,.,.,1.2,.,.
COc1ccc(OC)c(C(O)c2coc3ccc(O)c(CN4CCOCC4)c23)c1 (configuration not stated),1.4,0.392,-8.4,0.155,1.2,.,.
COC(=O)c1ccc(C2c3c(n[nH]c3C)C(=O)N2c2ccc(C)cc2)cc1 (configuration not stated),-20.8,-1.04*,-3.5,-0.521,0.9,450*,206
